The values below come from article PMC3466779 (Biochemistry, 2012).

SMILES strings stand for the structures. Values joined by “and” are separate entries in the source; they are usually repeats but may differ in a detail not shown here. Identical values can stand only once.

The target in data set [1] is T1, MtATP-PRT (Mycobacterium tuberculosis, UniProt P9WMN1).
T1 sequence (P9WMN1 1-284): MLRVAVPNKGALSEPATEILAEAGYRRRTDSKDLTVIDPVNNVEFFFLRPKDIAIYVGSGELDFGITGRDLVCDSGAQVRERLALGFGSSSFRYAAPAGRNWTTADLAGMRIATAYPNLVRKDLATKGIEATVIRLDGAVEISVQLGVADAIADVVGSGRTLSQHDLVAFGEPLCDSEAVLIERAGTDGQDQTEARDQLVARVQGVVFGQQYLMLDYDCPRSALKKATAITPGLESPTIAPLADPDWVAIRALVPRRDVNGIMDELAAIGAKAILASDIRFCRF
The data set can be described thus: Steady-state kinetics: initial velocities of the forward reaction. It is filed as biochemical.

Data set [2] addresses T1, MtATP-PRT. The data set can be described thus: Steady-state inhibition studies with L-histidine. It is filed as biochemical. Conditions: for Kii: 7 mM MgCl2, 200 mM KCl.
The target in data set [3] is T1, MtATP-PRT. The data set can be described thus: pH studies of L-histidine inhibition. The class given is biochemical. Conditions: 0.8 mM PRPP fixed.
Data set [4] has as its target T1, MtATP-PRT. The data set can be described thus: Pre-steady-state stopped-flow burst kinetics. It is filed as biochemical.
For data set [5], the target named is T1, MtATP-PRT. The data set can be described thus: STD-NMR saturation transfer. It is filed as binding. Conditions: 0.6 mM L-histidine, 30 μM HisG, 25 °C. The method in brief: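 STD 1H NMR was run at 14.4 T with 30 μM enzyme and 0.6 mM L-histidine in 50 mM sodium phosphate at each pH, 25 °C. Saturation times of 0.2–2.0 s in 0.2 s steps were recorded interleaved, with on-resonance protein presaturation at 0.8 ppm. A single off-resonance control used 2 s. Water was suppressed by excitation sculpting. Read-out was percent transfer per histidine proton.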

Data set [6] addresses T1, MtATP-PRT. The data set can be described thus: Gel filtration, solution oligomeric state. Conditions: 20 mM Tris-HCl pH 8, 100 mM NaCl; 2 mM L-histidine, or ATP. In short, it runs like this: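 Recombinant enzyme was expressed in E. coli BL21(DE3)pLysS and Ni-NTA purified. It was injected at 0.1–10 mg/mL onto a Sephacryl S-200 column calibrated with molecular-weight standards. Elution was isocratic for 1.5 column volumes at 0.5 mL/min in 20 mM Tris-HCl pH 8, 100 mM NaCl, with or without 2 mM L-histidine. Apparent mass was read from elution position.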
On the technique in general: In gel filtration, larger molecules generally elute earlier.

The conditions of data set [7]: no reference given, cited from earlier work.
The target in data set [8] is Lactococcus lactis ATP-PRT. As to conditions: pH 8; cited from earlier work.

In the case of `O[C@@H](CS)[C@@H](O)CS` [DTT], the “effect of the thiol reducing agent on the time course” value in data set [1] (data not shown) is “did not alter the time course”.
Broadly, the Ki is a measure of affinity in units of concentration, obtained from inhibition or displacement. The term IC50 denotes the concentration that inhibits the measured activity by half. The term Kd denotes the constant that tells how readily two partners part at equilibrium. A higher Kd goes with a looser complex. One may read the koff as the first-order rate constant of dissociation. The term kon denotes a measure of how fast the partners come together. For `N[C@@H](Cc1c[nH]cn1)C(=O)O` [L-histidine], the Ki in data set [2] is 25.7 ± 12.8 µM; in data set [8], 81 µM. Moreover, the IC50 in data set [2] (IC50,L-histidine, 50 mM Tris-HCl pH 8.5, 7 mM MgCl2, 200 mM KCl, 1.6 mM ATP, 0.8 mM PRPP, 25 °C) was 33.3 µM and 33 µM. The Hill number in data set [2] (IC50 curve, pH 8.5, 1.6 mM ATP, 0.8 mM PRPP) is on record as 1.5. In addition, the Kii in data set [2] (pH 8.50 (Tris-HCl), varied ATP, 0.8 mM PRPP fixed, 25 °C) was 27.9 ± 1.9 µM; in data set [2] (pH 8.50, varied PRPP, 1.6 mM ATP fixed, 25 °C) it was 23.5 ± 6.5 µM; in data set [3] (pH 8.00, varied ATP), 4 µM and 4.0 ± 0.4 µM; in data set [3] (pH 8.25, varied ATP) it was 7.9 ± 1.5 µM; in data set [3] (pH 8.50 (pH series), varied ATP) it was 28.3 ± 2.1 µM; in data set [3] (pH 8.75, varied ATP), 26.8 ± 1.5 µM. For the same molecule, the Kii in data set [3] (pH 9.00, varied ATP) is 50.4 ± 5.5 µM; in data set [3] (pH 9.25, varied ATP) it was 109.4 ± 6.8 µM. Further, the “nature of inhibition versus ATP (in words)” value in data set [2] (varied ATP, saturating PRPP, pH 8.5) is “linear and uncompetitive”. Moreover, the “nature of inhibition versus PRPP (in words)” value in data set [2] (varied PRPP, saturating ATP, pH 8.5) was “linear and noncompetitive”. Besides, in data set [4], the affinity, expressed as Kd, was 27.9 ± 3.2 µM. For the same molecule, the koff in data set [4] (pH 8.5, read-out: koff,L-histidine) stood at 0.95 ± 0.03 s⁻¹. Besides, the association rate constant (kon) in data set [4] (pH 8.5, read-out: kon,L-histidine) was found to be 4880 ± 717 M⁻¹ s⁻¹. Besides, the “% saturation transfer to L-histidine protons, Cα-H” value in data set [5] (pH 5.5), in data set [5] (pH 6.0), in data set [5] (pH 6.5), in data set [5] (pH 7.5), in data set [5] (pH 8.0) and in data set [5] (pH 8.5) was 0% throughout. Moreover, the “% saturation transfer to L-histidine protons, Cα-H” value in data set [5] (pH 9.0) is given as 0%. Also, the “% saturation transfer to L-histidine protons, Cβ-H2” value in data set [5] (pH 5.5), in data set [5] (pH 6.0), in data set [5] (pH 6.5), in data set [5] (pH 7.5), in data set [5] (pH 8.0) and in data set [5] (pH 8.5) was 0% throughout. Further, the “% saturation transfer to L-histidine protons, Cβ-H2” value in data set [5] (pH 9.0) turned out to be 0%. For the same molecule, the “% saturation transfer to L-histidine protons, Cδ2-H” value amounted to 0% in data set [5] (pH 5.5); 0% in data set [5] (pH 6.0); 0% in data set [5] (pH 6.5); 0% in data set [5] (pH 7.5); 36.9% in data set [5] (pH 8.0); 81.6% in data set [5] (pH 8.5). In addition, in data set [5] (pH 9.0), the “% saturation transfer to L-histidine protons, Cδ2-H” value is 100%. Moreover, the “% saturation transfer to L-histidine protons, Cε1-H” value is given as 0% in data set [5] (pH 5.5); 0% in data set [5] (pH 6.0); 0% in data set [5] (pH 6.5); 0% in data set [5] (pH 7.5); 40.4% in data set [5] (pH 8.0); 88.2% in data set [5] (pH 8.5). In data set [5] (pH 9.0), the “% saturation transfer to L-histidine protons, Cε1-H” value was determined as 100%. For the same molecule, the “influence of ligand on the hexameric oligomeric state of MtATP-PRT” value in data set [6] is “not influenced”. Also, the “pKa of the imidazole group” value in data set [7] (background statement) is recorded as roughly 6.0. Further, the “pKa of the α-amino group” value in data set [7] (stated in discussion) was roughly 9.
Regarding `[Cl-].[Cl-].[Mg+2]` [MgCl2], the “Kact,Mg^2+” value in data set [1] (Table 1, saturating substrates, 200 mM KCl, 25 °C) came out at 1900 ± 600 µM. Also, in data set [1] (saturating concentrations of both substrates, 200 mM KCl), the “Apparent Kact for MgCl2” value is recorded as 1.9 ± 0.6 mM.
